From PMC10249145 (Cardiovascular & hematological agents in medicinal chemistry, 2023)
pIC50: −log10 of the molar value. Structures can show the parent of a compound that is named as a salt.

Legend:
human plasma [1] = conditions: normal human plasma, positive controls; cited from earlier work
human plasma [2] = conditions: normal human plasma, positive controls; cited from earlier work; remark: listed apart in the source
human FXIIa = target: T1, human FXIIa (Homo sapiens, UniProt P00748); assay: Direct inhibition of human FXIIa, chromogenic substrate hydrolysis assay; format: biochemical; conditions: for DeltaY (efficacy of inhibition) / HS (Hill slope): human FXIIa, pH 7.4, 37 °C
T1 sequence (P00748 20-615): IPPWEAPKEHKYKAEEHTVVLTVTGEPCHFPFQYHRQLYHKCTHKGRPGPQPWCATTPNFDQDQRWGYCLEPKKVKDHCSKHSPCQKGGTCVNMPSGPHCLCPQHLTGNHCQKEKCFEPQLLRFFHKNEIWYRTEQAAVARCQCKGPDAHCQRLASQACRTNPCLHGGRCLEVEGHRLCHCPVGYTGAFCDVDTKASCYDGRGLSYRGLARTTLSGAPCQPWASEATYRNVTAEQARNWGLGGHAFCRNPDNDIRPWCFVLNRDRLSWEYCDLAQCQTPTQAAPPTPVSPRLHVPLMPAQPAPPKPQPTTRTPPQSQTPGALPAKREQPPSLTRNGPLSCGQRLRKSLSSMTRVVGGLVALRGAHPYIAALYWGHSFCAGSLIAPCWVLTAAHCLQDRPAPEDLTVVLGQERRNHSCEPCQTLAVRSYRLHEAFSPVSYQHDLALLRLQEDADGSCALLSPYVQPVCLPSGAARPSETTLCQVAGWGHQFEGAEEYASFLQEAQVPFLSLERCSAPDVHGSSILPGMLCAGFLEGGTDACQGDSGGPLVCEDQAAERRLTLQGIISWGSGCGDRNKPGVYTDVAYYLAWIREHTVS
Outline: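 Human FXIIa (stock 200 nM) was preincubated for 5 min with test compound or vehicle in Tris-HCl pH 7.4 with NaCl, 2.5 mM CaCl2, 0.1% PEG8000 and 0.02% Tween80 at 37 °C. Spectrozyme FXIIa (stock 5 mM) was then added. Twelve in-well concentrations (500–0.0025 μM) were tested. Residual activity was taken from the initial A405 rate, and a logistic fit gave IC50, efficacy and Hill slope (±1 S.E.).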

| Compound | APTT (EC×1.5) (human plasma [1]) | PT (EC×1.5) (human plasma [2]) | decrease in the inhibition potency (human FXIIa; FXIIa IC50 relative to inhibitor 1) | DeltaY (efficacy of inhibition) (human FXIIa; ± 1 S.E.) | HS (Hill slope) (human FXIIa; ± 1 S.E.) | pIC50 (human FXIIa; IC50, human FXIIa, Tris-HCl buffer pH 7.4, 37 °C, ± 1 S.E.) |
| --- | --- | --- | --- | --- | --- | --- |
| CC1CNc2c(cccc2S(=O)(=O)N[C@@H](CCCNC(=N)N)C(=O)N2CC[C@@H](C)C[C@@H]2C(=O)O)C1 (some centres unmarked) [Argatroban HCl] | ~0.19 μM^b | ~0.13 µM |  |  |  |  |
| CC(C)(C)c1ccc(C(=O)n2ncnc2N)cc1 [Inhibitor 3, (5-amino-1H-1,2,4-triazol-1-yl)(4-(tert-butyl)phenyl)methanone] |  |  | 77.5 fold | 82.1 ± 8.1% | 1.37 ± 0.69 |  |
| CC(C)(C)c1ccc(C(=O)n2nc(C(=O)O)nc2N)cc1 [Inhibitor 4, 5-amino-1-(4-(tert-butyl)benzoyl)-1H-1,2,4-triazole-3-carboxylic acid] |  |  |  | 122.4 ± 23.4% | 1.05 ± 0.55 | 3.16 |
